Activity calls are given as the source filed them. No cut-off for these calls is given here.
How the values were obtained:
[1] = Cytotoxicity against african green monkey BS-C-1 cells; assay type: cell-based; settings: chlorocebus aethiops, bsc-1
Method in brief: (§1)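 BSC-1 African green monkey kidney cells infected with Herpes simplex type 1 virus (ATCC VR 733); scored for inhibition of virus and for alteration of the host cells.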

Pseudomonas aeruginosa = assay: Antibacterial activity against Pseudomonas aeruginosa assessed as inhibition zone at 1 mg/mL by paper disk assay; assay type: functional, organism-based
Method in brief: (§2)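 Paper disk diffusion; 30 μL of a 1 mg/mL compound solution applied per disk; read-out as zone of inhibition. Panel run in parallel: bacteria E. coli, B. subtilis, P. aeruginosa; fungi C. albicans, T. mentagrophytes, A. resinae.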

P388 = assay: Cytotoxicity against mouse P388 cells; assay type: functional; settings: read-out: ID50 (the source's name)
Escherichia coli = assay: Antibacterial activity against Escherichia coli assessed as inhibition zone at 1 mg/mL by paper disk assay; assay type: functional, organism-based; method in brief: as §2
Amorphotheca resinae = assay: Antifungal activity against Amorphotheca resinae assessed as inhibition zone at 1 mg/mL by paper disk assay; assay type: functional, organism-based; method in brief: as §2
Poliovirus 1 = assay: Antiviral activity against Poliovirus type 1 infected in african green monkey BS-C-1 cells; assay type: functional, organism-based
Method in brief: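 Poliovirus type 1 (Pfizer vaccine strain) infecting African green monkey kidney BSC-1 cells; scored for inhibition of the virus and for alteration of the host cells.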

Bacillus subtilis = assay: Antibacterial activity against Bacillus subtilis assessed as inhibition zone at 1 mg/mL by paper disk assay; assay type: functional, organism-based; method in brief: as §2
Human alphaherpesvirus 1 = assay: Antiviral activity against herpes simplex virus type 1 ATCC VR 733 infected in african green monkey BS-C-1 cells; assay type: functional, organism-based; method in brief: as §1
Candida albicans = assay: Antifungal activity against Candida albicans assessed as inhibition zone at 1 mg/mL by paper disk assay; assay type: functional, organism-based; method in brief: as §2
[2] = test system: Trichophyton mentagrophytes; assay: Antifungal activity against Trichophyton mentagrophytes assessed as inhibition zone at 1 mg/mL by paper disk assay; assay type: functional, organism-based; method in brief: as §2

| Structure (SMILES) | Activity [1] | Activity (Pseudomonas aeruginosa) | IC50 (P388) [mg/L] | Activity (Escherichia coli) | Activity (Amorphotheca resinae) | Activity (Poliovirus 1) | Activity (Bacillus subtilis) | Activity (Human alphaherpesvirus 1) | Activity (Candida albicans) | Activity [2] |
| --- | --- | --- | --- | --- | --- | --- | --- | --- | --- | --- |
| CCCC(=O)N1CC[C@]23c4ccccc4N[C@H]4N(C)c5cccc6c5[C@]42CCN([C@H]6[C@@H]2OC2(C)C)[C@H]13 [COMMUNESIN H] | Non-toxic | inactive | > 12.5 | inactive | inactive | inactive | inactive | inactive | inactive | inactive |
| CCC(=O)N1CC[C@]23c4ccccc4N[C@H]4N(C)c5cccc6c5[C@]42CCN([C@H]6[C@@H]2OC2(C)C)[C@H]13 [COMMUNESIN G] | Non-toxic | inactive | > 12.5 | inactive | inactive | inactive | inactive | inactive | inactive | inactive |

From ChEMBL document CHEMBL1142588, “Communesins G and H, new alkaloids from the psychrotolerant fungus Penicillium rivulum” (J Nat Prod, 2005)
